Experimental data reported in ChEMBL document CHEMBL3751829, “Synthesis and biological evaluation of 3-tetrazolo steroidal analogs: Novel class of 5α-reductase inhibitors” (Bioorg Med Chem, 2016).

Key:
Rattus norvegicus [1] = test: Increase in body weight gain in male wistar rat at 5ml/kg, po qd measured on 15th day after 24 hrs of last dose (Rvb=9.412+/-1.632g%); assay type: ADME, organism-based; conditions: in vivo
Rattus norvegicus [2] = test: Effect on organ weight in male wistar rat assessed as liver tissue weight per 100g at 5ml/kg, po qd measured on 15th day after 24 hrs of last dose (Rvb=2.994+/- 0.254 g/100g); assay type: ADME, organism-based; conditions: in vivo
Rattus norvegicus [3] = test: Effect on organ weight in male wistar rat assessed as ventral prostate tissue weight per 100g at 5ml/kg, po qd measured on 15th day after 24 hrs of last dose (Rvb=59.494+/- 4.733 mg/100g); assay type: functional, Prostate gland
Rattus norvegicus [4] = test: Effect on organ weight in male wistar rat assessed as dorsal prostate tissue weight per 100g at 5ml/kg, po qd measured on 15th day after 24 hrs of last dose (Rvb=50.325+/-7.519 mg/100g); assay type: functional, Prostate gland
Rattus norvegicus [5] = test: Effect on organ weight in male wistar rat assessed as seminal vesicles tissue weight per 100g at 5ml/kg, po qd measured on 15th day after 24 hrs of last dose (Rvb=175.439+/-12.833 mg/100g); assay type: ADME, organism-based; conditions: in vivo
Rattus norvegicus [6] = test: Effect on organ weight in male wistar rat assessed testis tissue weight per 100g at 5ml/kg, po qd measured on 15th day after 24 hrs of last dose (Rvb=1054.099+/- 55.648 mg/100g); assay type: ADME, organism-based; conditions: in vivo
Rattus norvegicus [7] = test: Effect on organ weight in male wistar rat assessed as adrenal tissue weight per 100g at 5ml/kg, po qd measured on 15th day after 24 hrs of last dose (Rvb=14.762 +/-0.600 mg/100g); assay type: ADME, organism-based; conditions: in vivo
Rattus norvegicus [8] = test: Effect on organ weight in male wistar rat assessed as vas deferens tissue weight per 100g at 5ml/kg, po qd measured on 15th day after 24 hrs of last dose (Rvb=67.613+/-3.248 mg/100g); assay type: functional
Rattus norvegicus [9] = test: Effect on organ weight in male wistar rat assessed as epididymis tissue weight per 100g at 5ml/kg, po qd measured on 15th day after 24 hrs of last dose (Rvb=187.356+/- 5.961 mg/100g); assay type: functional
[10] = molecular target: T1, 3-oxo-5-alpha-steroid 4-dehydrogenase 2 (Homo sapiens, UniProt P31213); test: Inhibition of human 5alpha-2 reductase expressed in HEK293 cells assessed as suppression of conversion of [3]androstenedione incubated for 30 mins by radioactivity-based HPLC analysis; assay type: cell-based
T1 sequence (P31213 whole entry): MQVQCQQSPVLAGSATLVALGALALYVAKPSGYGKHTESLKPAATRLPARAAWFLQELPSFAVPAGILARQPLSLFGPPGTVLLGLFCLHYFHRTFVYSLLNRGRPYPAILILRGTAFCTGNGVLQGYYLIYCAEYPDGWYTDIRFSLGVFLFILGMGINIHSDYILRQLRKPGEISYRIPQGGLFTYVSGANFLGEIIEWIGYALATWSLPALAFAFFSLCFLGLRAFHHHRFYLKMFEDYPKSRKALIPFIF
How it was run: (§1)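 Stably transfected HEK293 lines expressing 5AR-1 (HEK-I) or 5AR-2 (HEK-II) were sonicated in saccharose/Tris/EDTA buffer. The suspension was incubated at 37 °C for 30 min with 500 nM androstenedione solution plus [3H]androstenedione and an NADP/glucose/G6PDH regenerating system. Test compounds were added in 2% DMSO. The reaction was stopped with ether; steroids were extracted and analysed by radio-HPLC.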

[11] = Cytotoxicity against human DU145 cells by rapid colorimetric assay; assay type: functional, cell-based, DU-145
How it was run: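 Antiproliferative test on DU-145 cells using the Mosmann method. Seven concentrations were tested in culture medium.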

Rattus norvegicus [12] = test: Decrease in ventral prostate organ weight in male wistar rat at 5ml/kg, po qd measured on 15th day after 24 hrs of last dose; assay type: functional, Prostate gland; set-up: scale not given: the % may be the effect or the level left
Rattus norvegicus [13] = test: Decrease in dorsal prostate organ weight in male wistar rat at 5ml/kg, po qd measured on 15th day after 24 hrs of last dose; assay type: functional, Prostate gland; set-up: scale not given: the % may be the effect or the level left
Rattus norvegicus [14] = test: Decrease in vas deferens organ weight in male wistar rat at 5ml/kg, po qd measured on 15th day after 24 hrs of last dose; assay type: functional; set-up: scale not given: the % may be the effect or the level left
Rattus norvegicus [15] = test: Decrease in epididymis organ weight in male wistar rat at 5ml/kg, po qd measured on 15th day after 24 hrs of last dose; assay type: functional; set-up: scale not given: the % may be the effect or the level left
[16] = molecular target: T2, 3-oxo-5-alpha-steroid 4-dehydrogenase 1 (Homo sapiens) (UniProt P18405); test: Inhibition of human 5alpha-1 reductase expressed in HEK293 cells assessed as suppression of conversion of [3]androstenedione at 10 uM incubated for 30 mins by radioactivity-based HPLC analysis; assay type: cell-based; how it was run: as §1
T2 sequence (whole entry): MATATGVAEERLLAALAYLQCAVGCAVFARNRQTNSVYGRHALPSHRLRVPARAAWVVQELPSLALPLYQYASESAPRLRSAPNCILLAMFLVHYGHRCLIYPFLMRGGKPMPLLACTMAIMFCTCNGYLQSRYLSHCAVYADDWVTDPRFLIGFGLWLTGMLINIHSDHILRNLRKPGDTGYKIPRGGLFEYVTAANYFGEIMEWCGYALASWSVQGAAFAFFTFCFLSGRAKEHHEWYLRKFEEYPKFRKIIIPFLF

[17] = molecular target: T3, 3-oxo-5-alpha-steroid 4-dehydrogenase 2 (Homo sapiens) (UniProt P31213); test: Inhibition of human 5alpha-2 reductase expressed in HEK293 cells assessed as suppression of conversion of [3]androstenedione at 10 uM incubated for 30 mins by radioactivity-based HPLC analysis; assay type: cell-based; how it was run: as §1
T3 sequence (whole entry): T1 sequence (P31213 whole entry)

[18] = molecular target: T3, 3-oxo-5-alpha-steroid 4-dehydrogenase 2 (Homo sapiens); test: Inhibition of human 5alpha-2 reductase expressed in HEK293 cells assessed as suppression of conversion of [3]androstenedione at 2 uM incubated for 30 mins by radioactivity-based HPLC analysis; assay type: cell-based; how it was run: as §1
Rattus norvegicus [19] = test: Toxicity in male wistar rat assessed induction of mortality at 5ml/kg, po qd measured on 15th day after 24 hrs of last dose; assay type: organism-based; conditions: in vivo
How it was run: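 Mature male Wistar rats, groups of 5, standard diet. Compounds suspended in 0.50% CMC sodium given orally at 5 ml/kg once daily for 14 days; controls received vehicle only. Animals weighed and killed under ether on day 15, 24 h after last dose.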

[20] = Homo sapiens, DU-145, read-out: IC50

Structure (SMILES)	Activity (Rattus norvegicus [1]) [g%]	Activity (Rattus norvegicus [2]) [g]	Activity (Rattus norvegicus [3]) [mg]	Activity (Rattus norvegicus [4]) [mg]	Activity (Rattus norvegicus [5]) [mg]	Activity (Rattus norvegicus [6]) [mg]	Activity (Rattus norvegicus [7]) [mg]	Activity (Rattus norvegicus [8]) [mg]	Activity (Rattus norvegicus [9]) [mg]	IC50 [10] [nM]	IC50 [11, 20] [nM]	Activity (Rattus norvegicus [12]) [%]	Activity (Rattus norvegicus [13]) [%]	Activity (Rattus norvegicus [14]) [%]	Activity (Rattus norvegicus [15]) [%]	IC50 ([11]; du-145)	inhibition [16] [%]	inhibition [17] [%]	inhibition [18] [%]	Activity (Rattus norvegicus [19])
C[C@]12CC[C@H]3[C@@H](CCC4=CC(=O)CC[C@@]43C)[C@@H]1CC[C@@H]2O [TESTOSTERONE]	3.767	3.292	70.923	45.124	167.305	1108.457	13.969	55.097	171.193	–	–	–	–	–	–	–	–	–	–	–
C[C@]12C=CC(=O)N[C@@H]1CC[C@@H]1[C@@H]2CC[C@]2(C)[C@@H](C(=O)Nc3cc(C(F)(F)F)ccc3C(F)(F)F)CC[C@@H]12 [DUTASTERIDE]	11.914	3.209	35.858	29.211	118.275	1067.385	14.208	52.802	155.415	–	–	–	–	–	–	–	–	–	–	–
CC(C)(C)NC(=O)[C@H]1CC[C@H]2[C@@H]3CC[C@H]4NC(=O)C=C[C@]4(C)[C@H]3CC[C@]12C [FINASTERIDE]	8.032	3.5097	32.866	27.519	105.51	1058.022	16.575	57.843	160.371	40	548000	44.76	45.32	14.45	14.4	–	–	–	–	–
CCN1C(=O)CC[C@H]2[C@@H]3CC=C4C=C(c5nnn[nH]5)CC[C@]4(C)[C@H]3CC[C@@]21C	–	–	–	–	–	–	–	–	–	–	–	–	–	–	–	ND(Unstable)	–	–	–	–
C[C@]12CCC(c3nnn[nH]3)=CC1=CC[C@@H]1[C@@H]2CC[C@@]2(C)[C@H]1CCC(=O)N2Cc1ccccc1	–	–	–	–	–	–	–	–	–	–	–	–	–	–	–	ND(Unstable)	–	–	–	–
C=CCN1C(=O)CC[C@H]2[C@@H]3CC=C4C=C(c5nnn[nH]5)CC[C@]4(C)[C@H]3CC[C@@]21C	19.229	3.548	39.499	41.802	141.816	1318.403	24.261	42.548	169.924	157	496000	33.61	16.94	37.07	9.3	–	31.7	100	94.7	Non-toxic
CC(=O)n1nnnc1C1=CC2=CC[C@@H]3[C@H](CC[C@]4(C)NC(=O)CC[C@@H]34)[C@@]2(C)CC1	–	–	–	–	–	–	–	–	–	–	–	–	–	–	–	ND(Unstable)	–	–	–	–
CN1C(=O)CC[C@H]2[C@@H]3CC=C4C=C(c5nnn[nH]5)CC[C@]4(C)[C@H]3CC[C@@]21C	15.456	3.328	41.684	44.593	199.778	1233.129	16.362	59.796	170.447	274	389000	29.94	11.39	11.56	9.03	–	6.4	91.2	84.3	Non-toxic
C[C@]12CCC(c3nnn[nH]3)=CC1=CC[C@@H]1[C@@H]2CC[C@]2(C)NC(=O)CC[C@@H]12	15.498	3.215	44.744	31.548	183.148	1152.287	16.421	42.532	166.584	220	–	24.79	37.31	37.09	11.09	Not Active	9.6	100	90.6	Non-toxic
C[C@]12CCC(c3nnn[nH]3)=CC1=CC[C@@H]1[C@@H]2CC[C@@]2(C)[C@H]1CCC(=O)N2CCc1nnn[nH]1	–	–	–	–	–	–	–	–	–	–	–	–	–	–	–	ND(Unstable)	–	–	–	–
